Test results taken from ChEMBL document CHEMBL1148910, “A coumarin from Mallotus resinosus that mediates DNA cleavage” (J Nat Prod, 2004).
Active and inactive are the calls of the source. The rule behind the calls is not given here.

What was measured:
[1] = tested on: Escherichia coli; experiment: Induction of strand scission in pBR322 DNA assessed as conversion from supercoiled form to nicked form at 250 uM after 60 mins by agarose gel electrophoresis in presence of Cu2+
In short: (§1)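 Supercoiled pBR322 plasmid DNA (500 ng) was incubated with 20 µM Cu2+ and test compound (in DMSO, final ≤5%) in 25 µL of 10 mM Tris-HCl, pH 8.0, at 37 °C for 60 min. Controls were DNA alone and DNA + Cu2+. Products were run on a 1.0% agarose gel with 0.7 µg/mL ethidium bromide in TBE, pH 8.3, at 110-120 V for 2-3 h, then imaged under UV. Read-out was % form II (nicked) DNA.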

[2] = tested on: Escherichia coli; experiment: Induction of strand scission in pBR322 DNA assessed as conversion from supercoiled form to nicked form at 100 uM after 60 mins by agarose gel electrophoresis in presence of Cu2+; in short: as §1
[3] = tested on: Escherichia coli; experiment: Induction of strand scission in pBR322 DNA assessed as conversion from supercoiled form to nicked form at 50 uM after 60 mins by agarose gel electrophoresis in presence of Cu2+; in short: as §1
[4] = tested on: Escherichia coli; experiment: Induction of strand scission in supercoiled pBR322 DNA by agarose gel electrophoresis in presence of Cu2+; in short: as §1
[5] = tested on: Escherichia coli; experiment: Induction of strand scission in supercoiled pBR322 DNA by agarose gel electrophoresis in presence of Fe2+
[6] = tested on: Escherichia coli; experiment: Induction of strand scission in pBR322 DNA assessed as conversion from supercoiled form to nicked form at 250 uM after 60 mins by agarose gel electrophoresis in absence of Cu2+
In short: (§2)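 No Cu2+ was added. Supercoiled pBR322 DNA (500 ng) was incubated with test compound (in DMSO, final ≤5%) in 25 µL of 10 mM Tris-HCl, pH 8.0, at 37 °C for 60 min, with DNA alone as the blank. Products were separated on a 1.0% agarose gel with ethidium bromide in TBE at 110-120 V for 2-3 h and photographed under UV. Read-out was % nicked (form II) DNA.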

[7] = tested on: Escherichia coli; experiment: Induction of strand scission in supercoiled pBR322 DNA by agarose gel electrophoresis in absence of added metal ion
[8] = tested on: Escherichia coli; experiment: Induction of strand scission in pBR322 DNA assessed as conversion from supercoiled form to nicked form at 1000 uM after 60 mins by agarose gel electrophoresis in absence of Cu2+; in short: as §2
[9] = tested on: Escherichia coli; experiment: Induction of strand scission in pBR322 DNA assessed as conversion from supercoiled form to nicked form at 500 uM after 60 mins by agarose gel electrophoresis in presence of Cu2+; in short: as §1
[10] = tested on: Escherichia coli; experiment: Induction of strand scission in pBR322 DNA assessed as conversion from supercoiled form to nicked form at 1000 uM after 60 mins by agarose gel electrophoresis in presence of Cu2+; in short: as §1
[11] = tested on: Escherichia coli; experiment: Induction of strand scission in supercoiled pBR322 DNA by agarose gel electrophoresis in presence of Cu2+ and alkali

Row | Compound | Activity [1] [%] | Activity [2] [%] | Activity [3] [%] | Activity [4] | Activity [5] | Activity [6] [%] | Activity [7] | Activity [8] [%] | Activity [9] [%] | Activity [10] [%] | Activity [11]
1 | O=c1ccc2cc(O)c(O)cc2o1 | 76 | 64 | 55 | Dose-dependent effect | inactive | 2 | inactive |  |  |  | 
2 | COc1cc2oc(=O)ccc2cc1O | 14 |  |  | Dose-dependent effect | inactive |  | inactive | 2 | 26 | 42 | 
3 | COc1cc2ccc(=O)oc2cc1O | 15 |  |  | Dose-dependent effect | inactive |  | inactive | 3 | 22 | 36 | inactive
